Assay results of several laboratories.
Compare with care: the assays were run in different laboratories. Converted amounts (≈) assume the structure as drawn.

| Structure (SMILES) | target or system | test | test system | conditions | measurement | value |
| --- | --- | --- | --- | --- | --- | --- |
| Cc1ccc2nc(-c3cccc([N+](=O)[O-])c3)[nH]c2c1 | Aspergillus niger | microbial growth | ATCC16404 | – | MIC | 256 µg/mL (≈ 1010 µM) |
| COc1cc2c(cc1O)CCN(Cc1cccc(NS(C)(=O)=O)c1)C2 | MDA-MB-231 | cell growth or viability, WST-1 | – | 96 h | GI50 | > 100 µM |
| CCCCCCCCCCCCN1CCN(CC(O)(Cn2cncn2)c2ccc(F)cc2F)CC1 (centres unmarked) | Lodderomyces parapsilosis | microbial growth | ATCC22019 | – | MIC | 0.015 µg/mL (≈ 0.0305 µM) |
| O=C1CCCCC1=C1Sc2nc3ccc(S(=O)(=O)N4CCCC4)cc3nc2S1 | MDA-MB-231 | cell growth or viability, MTT | – | 50 µM, 24 h | viability | 14.9% |
| CCC(C)n1ncn(-c2ccc(N3CCN(c4ccc(OCC5COC(Cn6cncn6)(c6ccc(Cl)cc6Cl)O5)cc4)CC3)cc2)c1=O (centres unmarked) | Lodderomyces parapsilosis | microbial growth | – | – | MIC90 | 0.125 µg/mL (≈ 0.177 µM) |
| COc1ccc(-c2nc3ccccc3[nH]2)cc1O | Aspergillus niger | microbial growth | ATCC16404 | – | MIC | 512 µg/mL (≈ 2130 µM) |
| OC(Cn1cncn1)(Cn1cncn1)c1ccc(F)cc1F | Lodderomyces parapsilosis | microbial growth | – | – | MIC90 | 1 µg/mL (≈ 3.27 µM) |
| Cc1ccc2nc(-c3ccc(F)cc3)n(Cc3ccccc3)c2c1 | Aspergillus niger | microbial growth | ATCC16404 | – | MIC | 64 µg/mL (≈ 202 µM) |
| COc1cc2c(cc1OS(N)(=O)=O)CCN(Cc1cccc(NS(C)(=O)=O)c1)C2 | MDA-MB-231 | cell growth or viability, WST-1 | – | 96 h | GI50 | > 100 µM |
| Cc1ccc2nc(-c3ccc(Cl)cc3)n(Cc3ccccc3)c2c1 | Aspergillus niger | microbial growth | ATCC16404 | – | MIC | 32 µg/mL (≈ 96.1 µM) |
| CCc1cccc(CN2CCc3cc(O)c(OC)cc3C2)c1 | MDA-MB-231 | cell growth or viability, WST-1 | – | 96 h | GI50 | > 100 µM |
| OC(CNCCN1CCOCC1)(Cn1cncn1)c1ccc(F)cc1F (centres unmarked) | Lodderomyces parapsilosis | microbial growth, broth dilution | ATCC22019 | 48 h | MIC | 31.3 µg/mL (≈ 85.2 µM) |
| COc1cccc2c1C(=O)c1c(O)c3c(c(O)c1C2=O)C[C@@](O)(C(=O)CO)C[C@@H]3O[C@H]1C[C@H](N)[C@H](O)[C@H](C)O1 | MDA-MB-231 | cell growth or viability, MTT | – | 50 µM, 24 h | viability | 11.8% |
| COc1ccc(CN2CCc3cc(OS(N)(=O)=O)c(OC)cc3C2)cc1OC | MDA-MB-231 | cell growth or viability, WST-1 | – | 96 h | GI50 | 3.15 µM |
| C=CCn1c(-c2ccc(Cl)c(Cl)c2)nc2ccccc21 | Aspergillus niger | microbial growth | ATCC16404 | – | MIC | 256 µg/mL (≈ 844 µM) |
| COc1cc2c(cc1O)CCN(C(=O)c1cc(OC)c(OC)c(OC)c1)C2 | MDA-MB-231 | cell growth or viability, WST-1 | – | 96 h | GI50 | 0.733 µM |
| CCOC(=O)C(C(C)=O)=C1Sc2nc3ccc(S(=O)(=O)N4CCCC4)cc3nc2S1 | MDA-MB-231 | cell growth or viability, MTT | – | 25 µM, 24 h | viability | 13.8% |
